Measured values: ChEMBL document CHEMBL1138293, “Novel peptide inhibitors of human secretory phospholipase A2 with antiinflammatory activity: solution structure and molecular modeling” (J Med Chem, 2007)
The source made the active and inactive calls. The calls are words filed in the database; no cut-off is given here.

Assays:
Homo sapiens [1] = organism: Homo sapiens; test: Inhibition of human recombinant synovial PLA2 by at 5 uM
Procedure, shortened: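 Single peptide concentration of 5 µM against purified human synovial type IIA sPLA2 (0.85 pmol), with [3H]arachidonate-labeled E. coli membranes as substrate in 100 mM Tris-HCl, 25 mM CaCl2, pH 7.5. Released label was counted by liquid scintillation, in triplicate. Results are % inhibition relative to enzyme preincubated with buffer alone; groups were compared by one-way ANOVA with Dunnett's test.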

[2] = Inhibition of human recombinant synovial PLA2
Procedure, shortened: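 Purified human synovial type IIA sPLA2 (0.85 pmol) was preincubated with peptide (1-250 range) and then reacted with [3H]arachidonate-labeled E. coli membranes in 100 mM Tris-HCl, 25 mM CaCl2, pH 7.5. Released [3H]arachidonate was counted by liquid scintillation, in triplicate. IC50 (mean ± SD) was obtained from sigmoid curves by nonlinear regression of % inhibition versus buffer-only control.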

Homo sapiens [3] = organism: Homo sapiens; test: Inhibition of IL-1-beta-induced MMP9 levels in human RASFs after 1 hr by ELISA; type: functional
Procedure, shortened: (§1)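 Primary synovial fibroblasts from three RA knee-replacement patients, passages 3-8, grown to confluence and serum-starved 16 h. Cells were preincubated 1 h at 37 °C with 5 µM peptide or vehicle (0.1% DMSO final), then given hrIL-1β 10 ng/mL for 24 h. Supernatants were stored at -20 °C, and type IIA sPLA2 or MMP-1/-2/-9 was measured by ELISA in triplicate.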

Homo sapiens [4] = organism: Homo sapiens; test: Inhibition of IL-1-beta-induced MMP9 gene expression in human RASFs by QRT-PCR; type: functional
Procedure, shortened: (§2)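 Primary synovial fibroblasts from three RA patients (passages 3-8), grown to confluence in DMEM/10% FBS and serum-starved 16 h. Preincubated 1 h with 5 µM peptide or vehicle (0.1% DMSO final), then stimulated 24 h with hrIL-1β 10 ng/mL. Cells from 3 flasks pooled per group, total RNA isolated and DNase-treated, then transcripts quantified by qRT-PCR. Unstimulated cells served as controls.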

Homo sapiens [5] = organism: Homo sapiens; test: Inhibition of IL-1-beta-induced MMP2 levels in human RASFs after 1 hr by ELISA; type: functional; procedure, shortened: as §1
Homo sapiens [6] = organism: Homo sapiens; test: Inhibition of IL-1-beta-induced MMP2 gene expression in human RASFs by QRT-PCR; type: functional; procedure, shortened: as §2
Homo sapiens [7] = organism: Homo sapiens; test: Effect on IL-1-beta-stimulated TIMP2 production in human RASFs; type: functional
Homo sapiens [8] = organism: Homo sapiens; test: Inhibition of IL-1-beta-induced sPLA2 gene expression in human RASFs by QRT-PCR; type: functional; procedure, shortened: as §2
Homo sapiens [9] = organism: Homo sapiens; test: Inhibition of IL-1-beta-induced sPLA2 production in human RASFs by ELISA; type: functional
Procedure, shortened: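 RA synovial fibroblasts (passages 3-8, serum-starved 16 h) were preincubated 1 h at 37 °C with peptide (1, 2.5, 5 or 10 µM) or vehicle (0.1% DMSO final), then cultured a further 24 h with or without IL-1β 10 ng/mL. Supernatant sPLA2-IIA was measured by EIA in triplicate; mean ± SD from a representative of three RASF lines.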

Oryctolagus cuniculus [10] = organism: Oryctolagus cuniculus; test: Inhibition of IL-1-beta-induced MMP9 gene expression in rabbit HIG82 cells by QRT-PCR; type: functional, cell-based
Procedure, shortened: (§3)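 Rabbit HIG-82 fibroblast-like synoviocytes were grown in Ham's F-12/10% FBS to 80% confluence. They were serum-starved 2 h with or without 5 µM peptide; controls got medium or vehicle (0.1% DMSO). Cells were then stimulated 24 h with rhIL-1β 5 ng/mL, washed in cold PBS, RNA extracted, and transcripts measured by qRT-PCR.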

Homo sapiens [11] = organism: Homo sapiens; test: Inhibition of IL-1-beta-induced sPLA2 production in human RASFs at 5 uM by ELISA; type: functional; procedure, shortened: as §1
[12] = Toxicity against human RASF at 1 to 10 uM after 24 hrs
Procedure, shortened: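 Primary RA synovial fibroblasts (passages 3-8) were exposed to peptide at 1, 5 and 10 µM for 24 h. Viability was read by the XTT cell proliferation assay.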

Homo sapiens [13] = organism: Homo sapiens; test: Inhibition of IL-1-beta-induced MMP1 gene expression in human RASFs by QRT-PCR; type: functional; procedure, shortened: as §2
Oryctolagus cuniculus [14] = organism: Oryctolagus cuniculus; test: Inhibition of IL-1-beta-induced MMP2 gene expression in rabbit HIG82 cells by QRT-PCR; type: functional, cell-based; procedure, shortened: as §3
Oryctolagus cuniculus [15] = organism: Oryctolagus cuniculus; test: Inhibition of IL-1-beta-induced TIMPs gene expression in rabbit HIG82 cells by QRT-PCR; type: functional, cell-based; procedure, shortened: as §3
Oryctolagus cuniculus [16] = organism: Oryctolagus cuniculus; test: Inhibition of IL-1-beta-induced sPLA2 gene expression in rabbit HIG82 cells by QRT-PCR; type: functional, cell-based; procedure, shortened: as §3
Homo sapiens [17] = organism: Homo sapiens; test: Inhibition of IL-1-beta-induced TIMPs gene expression in human RASFs by QRT-PCR; type: functional; procedure, shortened: as §2
Homo sapiens [18] = organism: Homo sapiens; test: Inhibition of IL-1-beta-induced MMP1 levels in human RASFs after 1 hr by ELISA; type: functional; procedure, shortened: as §1
Oryctolagus cuniculus [19] = organism: Oryctolagus cuniculus; test: Inhibition of IL-1-beta-induced MMP1 gene expression in rabbit HIG82 cells by QRT-PCR; type: functional, cell-based; procedure, shortened: as §3

Compound | inhibition (Homo sapiens [1]) [%] | IC50 [2] [µM] | other results
H-LGRVDIHVWDGVYIR-OH | 51 | 5.75 | –
H-LGRVDIHVWDGVYI-OH | 49.7 | 5.8 | –
CC[C@H](C)[C@@H](NC(=O)[C@H](CC(=O)O)NC(=O)[C@@H](NC(=O)[C@@H](N)CCCNC(=N)N)C(C)C)C(=O)N[C@@H](Cc1cnc[nH]1)C(=O)N[C@H](C(=O)N[C@@H](Cc1c[nH]c2ccccc12)C(=O)N[C@@H](CC(=O)O)C(=O)NCC(=O)N[C@H](C(=O)O)C(C)C)C(C)C | 59.5 | 3.67 | –
H-LGRVDIHVWDGVYIRG-OH | 52.4 | 5.6 | –
H-LGRVDIHVWDGVY-OH | 48.7 | 5.95 | –
CC[C@H](C)[C@@H](NC(=O)[C@H](CC(=O)O)NC(=O)[C@@H](N)C(C)C)C(=O)N[C@@H](Cc1cnc[nH]1)C(=O)N[C@H](C(=O)N[C@@H](Cc1c[nH]c2ccccc12)C(=O)N[C@@H](CC(=O)O)C(=O)NCC(=O)N[C@H](C(=O)O)C(C)C)C(C)C | 56.4 | 3.8 | –
H-IHVWDGV-OH | 35.4 | 6.21 | –
H-VDIHVWSGV-OH | 52.5 | 5.25 | –
H-LGRVDIHVWDGVYIRGR-OH | 55.6 | 5.3 | –
H-VDIHVWAGV-OH | 48.5 | 5.45 | –
CC[C@H](C)[C@@H](NC(=O)[C@H](CC(=O)O)NC(=O)[C@@H](NC(=O)[C@H](CCCNC(=N)N)NC(=O)CN)C(C)C)C(=O)N[C@@H](Cc1cnc[nH]1)C(=O)N[C@H](C(=O)N[C@@H](Cc1c[nH]c2ccccc12)C(=O)N[C@@H](CC(=O)O)C(=O)NCC(=O)N[C@H](C(=O)O)C(C)C)C(C)C | 14.2 | – | –
H-VDIHVWEGV-OH | 57.6 | 4.95 | –
H-VDIHVWDGVVDIHVWDGV-OH | 74.5 | 1.19 | Activity (Homo sapiens [3]): Active; Activity (Homo sapiens [4]): Active; Activity (Homo sapiens [5]): Active; Activity (Homo sapiens [6]): Active; Activity (Homo sapiens [7]): inactive; Activity (Homo sapiens [8]): Active; Activity (Homo sapiens [9]): Dose-dependent effect; Activity (Oryctolagus cuniculus [10]): Active; Activity (Homo sapiens [11]): Active; Activity [12]: Non-toxic; Activity (Homo sapiens [13]): Active; Activity (Oryctolagus cuniculus [14]): Active; Activity (Oryctolagus cuniculus [15]): inactive; Activity (Oryctolagus cuniculus [16]): Active; Activity (Homo sapiens [17]): inactive; Activity (Homo sapiens [18]): Active; Activity (Oryctolagus cuniculus [19]): Active
H-LGRVDIHVWDGV-OH | 34.2 | – | –
CCc1c(C(=O)C(N)=O)c2c(OCC(=O)O)cccc2n1Cc1ccccc1 [VARESPLADIB] | – | – | Activity (Homo sapiens [3]): Active; Activity (Homo sapiens [5]): Active; Activity (Homo sapiens [7]): inactive; Activity (Homo sapiens [11]): Active; Activity [12]: Non-toxic; Activity (Homo sapiens [18]): Active
CC[C@H](C)[C@@H](NC(=O)[C@@H](N)CC(=O)O)C(=O)N[C@@H](Cc1cnc[nH]1)C(=O)N[C@H](C(=O)N[C@@H](Cc1c[nH]c2ccccc12)C(=O)N[C@@H](CC(=O)O)C(=O)NCC(=O)N[C@H](C(=O)O)C(C)C)C(C)C | 45.9 | 5.75 | –
